Experimental data published in ChEMBL document CHEMBL4699593, “Identification of 2,4-Disubstituted Imidazopyridines as Hemozoin Formation Inhibitors with Fast-Killing Kinetics and In Vivo Efficacy in the Plasmodium falciparum NSG Mouse Model” (J Med Chem, 2020).
≈ marks a conversion by molar mass, not a printed value.

Assays:
Plasmodium falciparum [1] = experiment: Antiplasmodial activity against multidrug-resistant asexual blood stage Plasmodium falciparum K1 strain assessed as reduction in parasite growth after 72 hrs by NBT reagent based LDH assay; type: functional, organism-based; conditions: K1, 72 h
In short: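 Asexual blood-stage K1 (multidrug-resistant) parasites were read out by the parasite lactate dehydrogenase (pLDH) assay. […] Most individual values varied less than 2× (maximum 3×).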

[2] = Selectivity index, ratio of CC50 for cytotoxicity against CHO cells assessed as reduction in cell viability to IC50 for antiplasmodial activity against multidrug-sensitive Plasmodium falciparum NF54 assessed as reduction in parasite growth; type: toxicity, cell-based; conditions: hamster, read-out: Ratio CC50/IC50
Plasmodium falciparum [3] = experiment: Antiplasmodial activity against multidrug-sensitive asexual blood stage Plasmodium falciparum NF54 strain assessed as reduction in parasite growth after 72 hrs by NBT reagent based LDH assay; type: functional, organism-based; conditions: NF54, 72 h
[4] = Apparent intrinsic clearance in mouse liver microsomes at 0.1 uM in presence of NADPH by LC-MS/MS analysis; type: ADME, Microsome
In short: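 Compound was incubated with mouse liver microsomes for 30 min. Apparent intrinsic clearance (CL_int,app) is reported in μL/min/mg.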

[5] = Aqueous solubility of compound in phosphate buffer saline at pH 6.5 incubated for 20 hrs under shaking condition by shake-flask method based HPLC-DAD analysis; type: physicochemical; conditions: phosphate buffered saline
In short: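 Equilibrium aqueous solubility was measured at pH 6.5 using a miniaturized shake-flask method.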

CHO = experiment: Cytotoxicity against CHO cells assessed as reduction in cell viability by MTT assay; type: cell-based, Cricetulus griseus; conditions: chinese hamster
In short: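 Cytotoxicity was measured in Chinese hamster ovary (CHO) cells and reported as CC50. The selectivity index is CC50 divided by NF54 IC50.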

Hemozoin = experiment: Inhibition of beta-hematin formation assessed as reduction in hemozoin formation incubated for 5 hrs by NP40 detergent-mediated assay
In short: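 Synthetic hemozoin (β-hematin) formation is driven by the detergent Nonidet P-40. Pyridine is then added to detect unreacted hematin. IC50 is derived from this read-out.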

Plasmodium falciparum [6] = experiment: Antiplasmodial activity against early stage (I to III) Plasmodium falciparum NF54 gametocytes incubated for 48 hrs under hypoxia condition by luciferase reporter gene assay; type: functional, organism-based; conditions: NF54, 48 h
Plasmodium berghei = experiment: Antiplasmodial activity against luciferase-expressing Plasmodium berghei sporozoites liver stage infected in human HepG2 cells expressing GFP-CD81 fusion protein incubated for 48 hrs by luciferase reporter gene based bioluminescence assay; type: functional, organism-based; conditions: HepG2, 48 h
In short: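 Liver-stage activity was measured in vitro with rodent P. berghei sporozoites. Values are the mean of 3 technical replicates from the luciferase assay; individual values varied less than 2×.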

Plasmodium falciparum [7] = experiment: Antiplasmodial activity against late stage (IV/V) Plasmodium falciparum NF54 gametocytes at 5 uM incubated for 48 hrs under hypoxia condition by luciferase reporter gene assay relative to control; type: functional
Plasmodium falciparum [8] = experiment: Antiplasmodial activity against late stage (IV/V) Plasmodium falciparum NF54 gametocytes incubated for 48 hrs under hypoxia condition by luciferase reporter gene assay; type: functional, organism-based; conditions: NF54, 48 h
Plasmodium falciparum [9] = experiment: Antiplasmodial activity against early ring-stage synchronized Plasmodium falciparum assessed as decrease in hemozoin formation after 32 hrs by Giemsa-staining based haemocytometric counting method; type: functional, organism-based
Plasmodium falciparum [10] = experiment: Antiplasmodial activity against early ring-stage synchronized Plasmodium falciparum assessed as increase in free heme after 32 hrs by Giemsa-staining based haemocytometric counting method; type: functional, organism-based
In short: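 Whole-parasite cell fractionation assay run as a dose response. Free heme and hemozoin were measured intracellularly across increasing compound concentrations.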

[11] = target: Voltage-gated inwardly rectifying potassium channel KCNH2 (Homo sapiens, UniProt Q12809); experiment: Inhibition of human ERG by patch clamp method
Voltage-gated inwardly rectifying potassium channel KCNH2, sequence (Q12809 whole entry): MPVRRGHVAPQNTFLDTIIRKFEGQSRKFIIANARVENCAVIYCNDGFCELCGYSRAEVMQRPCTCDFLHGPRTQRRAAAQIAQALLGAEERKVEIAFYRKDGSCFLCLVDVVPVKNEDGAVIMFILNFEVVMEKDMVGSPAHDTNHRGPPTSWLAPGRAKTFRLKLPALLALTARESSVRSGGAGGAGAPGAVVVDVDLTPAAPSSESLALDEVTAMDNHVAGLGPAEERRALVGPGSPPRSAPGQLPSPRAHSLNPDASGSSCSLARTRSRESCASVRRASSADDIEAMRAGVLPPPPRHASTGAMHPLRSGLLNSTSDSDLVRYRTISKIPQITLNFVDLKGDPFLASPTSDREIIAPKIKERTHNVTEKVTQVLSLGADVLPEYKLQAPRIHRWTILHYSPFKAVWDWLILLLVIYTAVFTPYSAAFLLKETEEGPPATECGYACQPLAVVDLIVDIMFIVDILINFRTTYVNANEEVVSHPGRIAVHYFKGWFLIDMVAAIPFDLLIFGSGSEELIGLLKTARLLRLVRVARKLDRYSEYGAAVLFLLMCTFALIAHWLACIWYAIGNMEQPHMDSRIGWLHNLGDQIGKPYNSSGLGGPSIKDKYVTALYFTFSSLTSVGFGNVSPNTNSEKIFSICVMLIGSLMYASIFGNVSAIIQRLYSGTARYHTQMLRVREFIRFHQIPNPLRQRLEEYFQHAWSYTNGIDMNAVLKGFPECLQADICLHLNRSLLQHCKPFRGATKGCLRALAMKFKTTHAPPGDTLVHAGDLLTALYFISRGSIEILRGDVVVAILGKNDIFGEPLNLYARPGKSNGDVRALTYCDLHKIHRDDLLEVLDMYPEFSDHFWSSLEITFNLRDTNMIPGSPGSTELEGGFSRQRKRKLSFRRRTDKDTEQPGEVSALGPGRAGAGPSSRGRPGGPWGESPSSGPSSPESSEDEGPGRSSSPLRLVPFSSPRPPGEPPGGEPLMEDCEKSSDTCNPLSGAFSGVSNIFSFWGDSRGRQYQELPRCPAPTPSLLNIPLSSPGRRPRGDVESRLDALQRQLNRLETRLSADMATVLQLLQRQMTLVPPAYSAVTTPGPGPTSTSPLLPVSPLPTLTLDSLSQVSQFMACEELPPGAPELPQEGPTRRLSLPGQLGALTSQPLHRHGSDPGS

CN1CCC(N2CCCN(c3nccc4[nH]c(-c5ccc(F)c(F)c5)nc34)CC2)CC1
IC50 (Plasmodium falciparum [1]): 220 nM | selectivity ratio [2]: 490 | IC50 (Plasmodium falciparum [3]): 35 nM | CLH [4]: > 200 µL/min/mg | solubility thermodynamic at 20 h [5]: 200 µM (≈ 85.3 µg/mL) | CC50 (CHO): 17000 nM

CN1CCN(CC2CCN(c3nc(C#N)cc4[nH]c(-c5cc(F)cc(F)c5)nc34)CC2)CC1
IC50 (Plasmodium falciparum [1]): 49 nM | IC50 (Hemozoin): 8500 nM | IC50 (Plasmodium falciparum [3]): 77 nM | solubility thermodynamic at 20 h [5]: < 5 µM

Fc1ccc(-c2nc3c(N4CCCN(CC5CC5)CC4)nccc3[nH]2)cc1F
IC50 (Plasmodium falciparum [1]): 77 nM | selectivity ratio [2]: 850 | IC50 (Plasmodium falciparum [3]): 20 nM | IC50 (Plasmodium falciparum [6]): 5300 nM | solubility thermodynamic at 20 h [5]: 200 µM (≈ 76.7 µg/mL) | IC50 (Plasmodium berghei): 17000 nM | inhibition at 5 µM (Plasmodium falciparum [7]): 48%

CN1CCN(C2CCN(c3nccc4[nH]c(-c5ccc(F)c(F)c5)nc34)CC2)CC1
IC50 (Plasmodium falciparum [1]): 220 nM | selectivity ratio [2]: 110 | IC50 (Plasmodium falciparum [3]): 46 nM | solubility thermodynamic at 20 h [5]: 130 µM (≈ 53.6 µg/mL) | CC50 (CHO): 5000 nM

CN1CCC(N2CCN(c3nccc4[nH]c(-c5ccc(F)c(F)c5)nc34)CC(F)(F)C2)CC1
IC50 (Plasmodium falciparum [1]): 160 nM | IC50 (Plasmodium falciparum [3]): 59 nM | CLH [4]: 33 µL/min/mg | solubility thermodynamic at 20 h [5]: 180 µM (≈ 83.2 µg/mL) | CC50 (CHO): 33000 nM

NC1CCN(c2nccc3[nH]c(-c4cccc(OC(F)(F)F)c4)nc23)CC1
IC50 (Plasmodium falciparum [1]): 1200 nM | IC50 (Hemozoin): 148000 nM | IC50 (Plasmodium falciparum [8]): 2800 nM | IC50 (Plasmodium falciparum [3]): 73 nM | IC50 (Plasmodium falciparum [6]): 780 nM | Activity (Plasmodium falciparum [9]): Dose-dependent effect | solubility thermodynamic at 20 h [5]: 200 µM (≈ 75.5 µg/mL) | IC50 (Plasmodium berghei): 14000 nM | CC50 (CHO): 42000 nM | Activity (Plasmodium falciparum [10]): Dose-dependent effect | inhibition at 5 µM (Plasmodium falciparum [7]): 95%

CN1CCN(CC2CCN(c3nccc4[nH]c(-c5cccc(OC(F)(F)F)c5)nc34)CC2)CC1
IC50 (Plasmodium falciparum [1]): 12 nM | selectivity ratio [2]: 47 | IC50 (Plasmodium falciparum [3]): < 20 nM | solubility thermodynamic at 20 h [5]: 200 µM (≈ 94.9 µg/mL) | CC50 (CHO): 950 nM

Cc1cc2[nH]c(-c3cc(F)cc(F)c3)nc2c(N2CCC(CN3CCN(C)CC3)CC2)n1
IC50 [11]: > 30000 nM | IC50 (Plasmodium falciparum [1]): 21 nM | IC50 (Hemozoin): 15000 nM | selectivity ratio [2]: 160 | IC50 (Plasmodium falciparum [3]): 12 nM | solubility thermodynamic at 20 h [5]: 200 µM (≈ 88.1 µg/mL) | CC50 (CHO): 1900 nM

CN1CCN(C2CCN(c3nccc4[nH]c(-c5cccc(OC(F)(F)F)c5)nc34)CC2)CC1
IC50 (Plasmodium falciparum [1]): 91 nM | selectivity ratio [2]: 47 | IC50 (Plasmodium falciparum [3]): 64 nM | solubility thermodynamic at 20 h [5]: 190 µM (≈ 87.5 µg/mL) | CC50 (CHO): 3000 nM

CN1CCN(CC2CCN(c3nccc4[nH]c(-c5ccc(F)c(F)c5)nc34)CC2)CC1
IC50 (Plasmodium falciparum [1]): 27 nM | selectivity ratio [2]: 370 | IC50 (Plasmodium falciparum [3]): < 20 nM | solubility thermodynamic at 20 h [5]: 195 µM (≈ 83.2 µg/mL) | CC50 (CHO): 7400 nM

Fc1ccc(-c2nc3c(N4CCNCC4)nccc3[nH]2)cc1F
IC50 [11]: 3400 nM | IC50 (Plasmodium falciparum [1]): 970 nM | IC50 (Plasmodium falciparum [3]): 170 nM | solubility thermodynamic at 20 h [5]: 150 µM (≈ 47.3 µg/mL) | CC50 (CHO): 8100 nM
